# Experimental data: ChEMBL document CHEMBL5058577, “EUbOPEN Chemogenomics Library 2 (Multiplex)” (2022)
# Tested on: HEK-293T
# Test: Multiplex assay against HEK293T
# Format: toxicity, cell-based
# Conditions: human
# Outline: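 Live cells were stained at seeding with Hoechst33342, BioTracker Green Microtubule Cytoskeleton Dye, MitoTracker Red and Annexin V Alexa Fluor 680, then imaged on a CQ1 microscope at 37°C and 5% CO2 after compound addition. CellPathfinder machine-learning gating split cells into Hoechst high-intensity objects or normal cells. Normal cells were split into healthy, pyknosed or fragmented nuclei, and pyknosed cells into mitotic or apoptotic. Tubulin, mitochondrial-mass and membrane-permeability phenotypes are per cents of healthy-nucleus cells.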
# [1] = 12 h, 1 µM, compound concentration 1 uM, replicate 1
# [2] = 12 h, 1 µM, compound concentration 1 uM, replicate 2
# [3] = 12 h, 10 µM, compound concentration 10 uM, replicate 1
# [4] = 12 h, 10 µM, compound concentration 10 uM, replicate 2
# [5] = 24 h, 1 µM, compound concentration 1 uM, replicate 1
# [6] = 24 h, 1 µM, compound concentration 1 uM, replicate 2
# [7] = 24 h, 10 µM, compound concentration 10 uM, replicate 1
# [8] = 24 h, 10 µM, compound concentration 10 uM, replicate 2
# [9] = 48 h, 1 µM, compound concentration 1 uM, replicate 1
# [10] = 48 h, 1 µM, compound concentration 1 uM, replicate 2
# [11] = 48 h, 10 µM, compound concentration 10 uM, replicate 1
# [12] = 48 h, 10 µM, compound concentration 10 uM, replicate 2
smiles,measurement,setting,value
CCc1nn2c(C)cc(C)nc2c1Cc1ccc(-c2nnc(C3CCNCC3)o2)cc1,Population Apoptotic (%),[1],35%
same,Population Fragmented Nuclei (%),[1],9%
same,Population Healthy Nuclei (%),[1],80%
same,Population Hoechst High Intensity Objects (%),[1],7%
same,Population Membrane Permeable-Phenotype (%),[1],0%
same,Population Mitochondria Different-Phenotype (%),[1],54%
same,Population Mitotic Cells (%),[1],64%
same,Population Normal (%),[1],92%
same,Population Pyknosed Nuclei (%),[1],10%
same,Population Tubulin-Different-Phenotype (%),[1],37%
same,Total Cell Count,[1],401
same,Population Apoptotic (%),[2],51%
same,Population Fragmented Nuclei (%),[2],7%
same,Population Healthy Nuclei (%),[2],78%
same,Population Hoechst High Intensity Objects (%),[2],5%
same,Population Mitochondria Different-Phenotype (%),[2],62%
same,Population Mitotic Cells (%),[2],48%
same,Population Normal (%),[2],94%
same,Population Pyknosed Nuclei (%),[2],13%
same,Population Tubulin-Different-Phenotype (%),[2],19%
same,Total Cell Count,[2],395
same,Population Apoptotic (%),[3],63%
same,Population Fragmented Nuclei (%),[3],6%
same,Population Healthy Nuclei (%),[3],68%
same,Population Hoechst High Intensity Objects (%),[3],11%
same,Population Membrane Permeable-Phenotype (%),[3],0%
same,Population Mitochondria Different-Phenotype (%),[3],85%
same,Population Mitotic Cells (%),[3],36%
same,Population Normal (%),[3],88%
same,Population Pyknosed Nuclei (%),[3],25%
same,Population Tubulin-Different-Phenotype (%),[3],65%
same,Total Cell Count,[3],319
same,Population Apoptotic (%),[4],56%
same,Population Fragmented Nuclei (%),[4],4%
same,Population Healthy Nuclei (%),[4],78%
same,Population Hoechst High Intensity Objects (%),[4],12%
same,Population Mitochondria Different-Phenotype (%),[4],86%
same,Population Mitotic Cells (%),[4],43%
same,Population Normal (%),[4],87%
same,Population Pyknosed Nuclei (%),[4],17%
same,Population Tubulin-Different-Phenotype (%),[4],48%
same,Total Cell Count,[4],293
same,Population Apoptotic (%),[5],44%
same,Population Fragmented Nuclei (%),[5],10%
same,Population Healthy Nuclei (%),[5],76%
same,Population Hoechst High Intensity Objects (%),[5],4%
same,Population Membrane Permeable-Phenotype (%),[5],0%
same,Population Mitochondria Different-Phenotype (%),[5],36%
same,Population Mitotic Cells (%),[5],55%
same,Population Normal (%),[5],95%
same,Population Pyknosed Nuclei (%),[5],13%
same,Population Tubulin-Different-Phenotype (%),[5],23%
same,Total Cell Count,[5],529
same,Population Apoptotic (%),[6],34%
same,Population Fragmented Nuclei (%),[6],7%
same,Population Healthy Nuclei (%),[6],78%
same,Population Hoechst High Intensity Objects (%),[6],5%
same,Population Mitochondria Different-Phenotype (%),[6],50%
same,Population Mitotic Cells (%),[6],65%
same,Population Normal (%),[6],94%
same,Population Tubulin-Different-Phenotype (%),[6],19%
same,Total Cell Count,[6],542
same,Population Apoptotic (%),[7],69%
same,Population Fragmented Nuclei (%),[7],11%
same,Population Healthy Nuclei (%),[7],72%
same,Population Hoechst High Intensity Objects (%),[7],5%
same,Population Membrane Permeable-Phenotype (%),[7],0%
same,Population Mitochondria Different-Phenotype (%),[7],73%
same,Population Mitotic Cells (%),[7],30%
same,Population Normal (%),[7],94%
same,Population Pyknosed Nuclei (%),[7],15%
same,Population Tubulin-Different-Phenotype (%),[7],50%
same,Total Cell Count,[7],448
same,Population Apoptotic (%),[8],41%
same,Population Fragmented Nuclei (%),[8],10%
same,Population Healthy Nuclei (%),[8],77%
same,Population Hoechst High Intensity Objects (%),[8],7%
same,Population Mitochondria Different-Phenotype (%),[8],78%
same,Population Mitotic Cells (%),[8],58%
same,Population Normal (%),[8],92%
same,Population Pyknosed Nuclei (%),[8],11%
same,Population Tubulin-Different-Phenotype (%),[8],45%
same,Total Cell Count,[8],389
same,Population Apoptotic (%),[9],28%
same,Population Fragmented Nuclei (%),[9],12%
same,Population Healthy Nuclei (%),[9],79%
same,Population Hoechst High Intensity Objects (%),[9],2%
same,Population Membrane Permeable-Phenotype (%),[9],0%
same,Population Mitochondria Different-Phenotype (%),[9],25%
same,Population Mitotic Cells (%),[9],71%
same,Population Normal (%),[9],97%
same,Population Pyknosed Nuclei (%),[9],8%
same,Population Tubulin-Different-Phenotype (%),[9],15%
same,Total Cell Count,[9],842
same,Population Apoptotic (%),[10],32%
same,Population Fragmented Nuclei (%),[10],11%
same,Population Healthy Nuclei (%),[10],83%
same,Population Hoechst High Intensity Objects (%),[10],5%
same,Population Mitochondria Different-Phenotype (%),[10],24%
same,Population Mitotic Cells (%),[10],67%
same,Population Normal (%),[10],94%
same,Population Pyknosed Nuclei (%),[10],5%
same,Population Tubulin-Different-Phenotype (%),[10],10%
same,Total Cell Count,[10],829
same,Population Apoptotic (%),[11],54%
same,Population Fragmented Nuclei (%),[11],14%
same,Population Healthy Nuclei (%),[11],72%
same,Population Hoechst High Intensity Objects (%),[11],4%
same,Population Membrane Permeable-Phenotype (%),[11],0%
same,Population Mitochondria Different-Phenotype (%),[11],59%
same,Population Mitotic Cells (%),[11],45%
same,Population Normal (%),[11],95%
same,Population Pyknosed Nuclei (%),[11],13%
same,Population Tubulin-Different-Phenotype (%),[11],32%
same,Total Cell Count,[11],517
same,Population Apoptotic (%),[12],50%
same,Population Fragmented Nuclei (%),[12],12%
same,Population Healthy Nuclei (%),[12],80%
same,Population Hoechst High Intensity Objects (%),[12],3%
same,Population Mitochondria Different-Phenotype (%),[12],56%
same,Population Mitotic Cells (%),[12],50%
same,Population Normal (%),[12],96%
same,Population Pyknosed Nuclei (%),[12],6%
same,Population Tubulin-Different-Phenotype (%),[12],26%
same,Total Cell Count,[12],607
